{"data": "Measurements from different studies", "target": "SRSF protein kinase 2 (SRPK2, Homo sapiens, UniProt P78362)", "note": "Protocols differ between the studies behind these lines."}
{"SMILES": "O=C(Nc1c[nH]nc1C(=O)NC1CCNCC1)c1cc(F)cc(F)c1", "observed": "binding", "method": "competition with immobilised ligand", "concentration": "1 µM", "remaining binding": "85%"}
{"SMILES": "N[C@@H]1CCN(c2nccc(-c3cnn4ncccc34)n2)C1", "observed": "binding", "concentration": "1 µM", "remaining binding": "100%"}
{"SMILES": "O=C(c1ccc(Nc2nccc(-c3cc4ccccc4s3)n2)cc1)N1CCC(N2CCCC2)CC1", "observed": "binding", "method": "competition with immobilised ligand", "concentration": "1 µM", "remaining binding": "92%"}
{"SMILES": "CNC(=O)[C@@H]1CC[C@@H](n2c(-c3ccc4cnccc4c3)nc3ccc(C(=O)NCc4cccc(C(N)=O)c4)cc32)C1", "observed": "binding", "method": "competition with immobilised ligand", "concentration": "1 µM", "remaining binding": "100%"}
{"SMILES": "COc1ncc2cc3ccccc3nc2c1C#N", "observed": "cell-free assay", "method": "competition with immobilised ligand", "concentration": "5 µM", "remaining binding": "100%"}
{"SMILES": "CN(CCCC(F)(F)F)c1nccc(-c2cnn3ncccc23)n1", "observed": "binding", "concentration": "1 µM", "remaining binding": "100%"}
{"SMILES": "FC(F)(F)Oc1cccc(-c2cnc3ccc(-c4ccncc4)nn23)c1", "observed": "binding", "method": "competition with immobilised ligand", "concentration": "5 µM", "remaining binding": "66%"}
{"SMILES": "CS(=O)(=O)N1CCCC(NC(=O)[C@H](CCC2CCCCC2)NC(=O)c2ccc(CNC(=O)c3cnc4ccccn34)cc2)C1 (stereo partly drawn)", "observed": "cell-free assay", "method": "competition with immobilised ligand", "concentration": "0.1 µM", "remaining binding": "83%"}
{"SMILES": "C[C@@H]1CCN(c2nccc(-c3cnn4ncccc34)n2)C1", "observed": "binding", "concentration": "1 µM", "remaining binding": "100%"}
{"SMILES": "C[C@@H]1CN(c2cc(-c3nn(C)c4ccc(OC5(C)CC5)cc34)ncn2)C[C@H](C)O1", "observed": "cell-free assay", "method": "competition with immobilised ligand", "concentration": "1 µM", "remaining binding": "88%"}
{"SMILES": "COc1ccnn2ncc(-c3ccnc(N(C)C)n3)c12", "observed": "binding", "concentration": "1 µM", "remaining binding": "100%"}
{"SMILES": "CC1=C(C#N)C(c2ccc3c(c2)c(NC(=O)c2ccccc2C)nn3C)C(C#N)=C(C)N1", "observed": "cell-free assay", "method": "competition with immobilised ligand", "concentration": "1 µM", "remaining binding": "88%"}
{"SMILES": "CC1CCCN1c1nccc(-c2cnn3ncccc23)n1 (stereo not drawn)", "observed": "binding", "concentration": "1 µM", "remaining binding": "100%"}
{"SMILES": "Cc1cnc(Nc2ccc(C(=O)N3CCC(N4CCCC4)CC3)cc2)nc1-c1cc2ccccc2s1", "observed": "binding", "method": "competition with immobilised ligand", "concentration": "1 µM", "remaining binding": "100%"}
{"SMILES": "COc1cnc(Nc2cccc(S(N)(=O)=O)c2)nc1N1CCN(c2ccccc2)CC1", "observed": "binding", "method": "competition with immobilised ligand", "concentration": "1 µM", "remaining binding": "87%"}
{"SMILES": "Cc1c(NC(=O)c2cc(C(N)=O)nc3cc(F)ccc23)c(C(F)(F)F)nn1Cc1ccc(C(C)(C)C)cc1", "observed": "cell-free assay", "method": "competition with immobilised ligand", "concentration": "1 µM", "remaining binding": "97%"}
{"SMILES": "C[C@@H](c1ccc(-n2cnc3c(N)ncnc32)cc1)N1CCc2nn(C)c(Cc3ccccc3)c2C1=O", "observed": "binding", "method": "competition with immobilised ligand", "concentration": "0.1 µM", "remaining binding": "83%"}
{"SMILES": "N#Cc1ccc(Nc2ccc3[nH]c(=O)[nH]c3c2)c(Cl)c1", "observed": "cell-free assay", "method": "competition with immobilised ligand", "concentration": "1 µM", "remaining binding": "100%"}
{"SMILES": "CN(C)c1nccc(-c2cnc3ncccn23)n1", "observed": "binding", "concentration": "1 µM", "remaining binding": "100%"}
{"SMILES": "O=C(NCCCN1CCOCC1)c1ccc(Nc2nccc(-c3cc4ccccc4s3)n2)cc1", "observed": "binding", "method": "competition with immobilised ligand", "concentration": "1 µM", "remaining binding": "99%"}
{"SMILES": "O=C(N1CCS(=O)(=O)CC1)N1C[C@H](c2ccc(OC(F)(F)F)cc2)C[C@H](c2nc(C3CC3)no2)C1", "observed": "cell-free assay", "method": "competition with immobilised ligand", "concentration": "1 µM", "remaining binding": "100%"}
